Drawing on ChEMBL document CHEMBL1124795, “Synthesis and cytotoxicity of deoxyadenosine analogues: isomer distribution in the sodium salt glycosylation of 2,6-disubstituted purines” (J Med Chem, 1990), this text covers IC50, ID50 and CC50 for nine molecules.

Molecules are shown by their SMILES. Activity calls are given as the source filed them. The rule behind the calls is not given here.

For data set [1], the system named is MOLT-4. Nature of the data set: (§1) In vitro toxicity which caused 50% decrease in [14C]- leucine incorporation by the MOLT-4 cells in culture. In kind it is functional. The conditions noted are these: Homo sapiens, read-out: ID50 (the source's name). Summed up: (§2)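 Cells seeded at 10⁴ per well and exposed to compounds for 3 days in RPMI 1640 with 10% fetal calf serum, glutamine and antibiotics, at 37 °C under 5% CO₂. [¹⁴C]-L-leucine (0.5 μCi/mL) was present for the final 24 h. Protein was precipitated with 0.2 N perchloric acid, collected on glass-fibre filters and scintillation-counted. ID50 (μM, 50% drop in incorporation) was read from triplicate dose-response curves.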

Data set [2] concerns NALL-1. Description: (§3) In vitro toxicity which caused 50% decrease in [14C]- leucine incorporation by the NALL-1 cells in culture. Type of data set: functional. The note with it: Homo sapiens, read-out: ID50 (the source's name). Put shortly: as §2
Data set [3] deals with B-95-8 cell line. Nature of the data set: In vitro toxicity which caused 50% decrease in [14C]- leucine incorporation by the B-95-8 cells in culture. In kind it is functional, Callitrichidae. The conditions noted are these: Saguinus oedipus, read-out: ID50 (the source's name). Put shortly:
as §2

Data set [4] has as its system K562. Description: In vitro toxicity which caused 50% decrease in [14C]- leucine incorporation by the K-562 cells in culture. Type of data set: functional. The conditions noted are these: Homo sapiens, read-out: ID50 (the source's name). Summed up:
as §2

Data set [5] concerns Raji. Description: (§4) In vitro toxicity which caused 50% decrease in [14C]- leucine incorporation by the Raji cells in culture. In kind it is functional. The conditions noted are these: Homo sapiens, read-out: ID50 (the source's name). Put shortly: as §2
Data set [6] concerns HL-60. Nature of the data set: In vitro toxicity which caused 50% decrease in [14C]- leucine incorporation by the HL-60 cells in culture. In kind it is functional. The conditions noted are these: Homo sapiens, read-out: ID50 (the source's name). Summed up: as §2
In data set [7] the test system is PHA-Ly. Nature of the data set: In vitro toxicity which caused 50% decrease in [14C]- leucine incorporation by the PHA-LY cells in culture. In kind it is functional. The conditions noted are these: Homo sapiens, read-out: ID50 (the source's name). Put shortly: as §2
Data set [8] deals with U-937. Description: (§5) In vitro toxicity which caused 50% decrease in [14C]- leucine incorporation by the U-937 cells in culture. Type of data set: functional. The note with it: Homo sapiens, read-out: ID50 (the source's name). Put shortly:
as §2

Data set [9] deals with K562. Nature of the data set: In vitro toxicity which caused 50% decrease in [14C]- leucine incorporation by the K-562 cells in culture at 40 uM; IN-Inactive. Type of data set: functional, cell-based. The conditions noted are these: Homo sapiens. Put shortly: as §2
The test system of data set [10] is B-95-8 cell line. Description: In vitro toxicity which caused 50% decrease in [14C]- leucine incorporation by the B-95-8 cells in culture at 40 uM; IN-Inactive. Type of data set: functional, cell-based. Put shortly:
as §2

In data set [11] the test system is U-937. Nature of the data set: In vitro toxicity which caused 50% decrease in [14C]- leucine incorporation by the U-937 cells in culture at 40 uM; IN-Inactive. The note with it: Homo sapiens. Type of data set: functional, cell-based. Summed up: as §2
The subject of data set [12] is NALL-1. Nature of the data set: In vitro toxicity which caused 50% decrease in [14C]- leucine incorporation by the NALL-1 cells in culture at 40 uM; IN-Inactive. Type of data set: functional, cell-based. The conditions noted are these: Homo sapiens. Put shortly:
as §2

The subject of data set [13] is HL-60. Nature of the data set: In vitro toxicity which caused 50% decrease in [14C]- leucine incorporation by the HL-60 cells in culture at 40 uM; IN-Inactive. Type of data set: functional, cell-based. The note with it: Homo sapiens. Put shortly: as §2
Data set [14] relates to Raji. Nature of the data set: In vitro toxicity which caused 50% decrease in [14C]- leucine incorporation by the Raji cells in culture at 40 uM; IN-Inactive. In kind it is functional, cell-based. The conditions noted are these: Homo sapiens. Put shortly: as §2
The subject of data set [15] is MOLT-4. Description: In vitro toxicity which caused 50% decrease in [14C]- leucine incorporation by the MOLT-4 cells in culture at 40 uM; IN-Inactive. In kind it is functional, cell-based. The note with it: Homo sapiens. Summed up: as §2
Data set [16] deals with PHA-Ly. Nature of the data set: In vitro toxicity which caused 50% decrease in [14C]- leucine incorporation by the PHA-LY cells in culture at 40 uM; IN-Inactive. The note with it: Homo sapiens. In kind it is functional, cell-based. Put shortly: as §2
The subject of data set [17] is U-937. The data set is described as §5. In kind it is cell-based. The conditions noted are these: human, read-out: ID50 (the source's name). Put shortly: as §2
The subject of data set [18] is MOLT-4. The description is as §1. In kind it is cell-based. The note with it: human, read-out: ID50 (the source's name). Summed up:
as §2

For data set [19], the system named is NALL-1. Described as §3. In kind it is cell-based. The note with it: human, read-out: ID50 (the source's name). Summed up: as §2
The test system of data set [20] is Raji. The description is as §4. The conditions noted are these: human, read-out: ID50 (the source's name). In kind it is cell-based. Summed up:
as §2

Consider `CSc1nc(N(C)C)c2ncn([C@@H]3C[C@@H](O)[C@H](CO)O3)c2n1`, for which the IC50 in the data set on MOLT-4 [1] was 172 µM; in the data set on NALL-1 [2] it was 188 µM; in the data set with B-95-8 cell line [3] it was 116 µM; in the data set on K562 [4], greater than 300 µM; with Raji [5], 233 µM; in the data set with HL-60 [6] it was greater than 300 µM. Further, the IC50 in the data set with PHA-Ly [7] turned out to be 260 µM; with U-937 [8], 126 µM.
With `CSc1nc(SC)c2ncn([C@@H]3C[C@@H](O)[C@H](CO)O3)c2n1`, the IC50 with MOLT-4 [1] is 141 µM; with NALL-1 [2], 173 µM; in the data set on B-95-8 cell line [3] it was 225 µM; in the data set with K562 [4] it was greater than 300 µM; in the data set with Raji [5], 170 µM; in the data set on HL-60 [6], greater than 300 µM. Besides, the IC50 is 167 µM in the data set on PHA-Ly [7] and greater than 300 µM in the data set with U-937 [8].
On to `CSc1nc(N)c2ncn([C@@H]3C[C@@H](O)[C@H](CO)O3)c2n1`, for which the IC50 is greater than 300 µM in the data set on MOLT-4 [1]; 96 µM in the data set with NALL-1 [2]; greater than 300 µM in the data set with B-95-8 cell line [3]; greater than 300 µM in the data set on K562 [4]; 107 µM in the data set with Raji [5]; greater than 300 µM in the data set with HL-60 [6]. The results for the IC50 with PHA-Ly [7] and in the data set with U-937 [8] were 82 µM and greater than 300 µM, respectively.
On to `CNc1nc(SC)nc2c1ncn2[C@@H]1C[C@@H](O)[C@H](CO)O1`, for which the IC50 in the data set on MOLT-4 [1] was greater than 300 µM; in the data set with NALL-1 [2], 186 µM; in the data set with B-95-8 cell line [3], greater than 300 µM; in the data set with K562 [4] it was greater than 300 µM; with Raji [5], greater than 300 µM; in the data set with HL-60 [6], greater than 300 µM. The IC50 is 81 µM in the data set with PHA-Ly [7] and greater than 300 µM in the data set on U-937 [8].
Take `CNc1nc(Br)nc2c1ncn2[C@@H]1C[C@@H](O)[C@H](CO)O1`: the IC50 in the data set on MOLT-4 [1] amounted to 177 µM; in the data set on NALL-1 [2] it was 230 µM; in the data set on B-95-8 cell line [3] it was 253 µM; in the data set with K562 [4] it was 110 µM; in the data set with Raji [5] it was 80 µM; in the data set on HL-60 [6], 143 µM. The figures for the IC50 in the data set on PHA-Ly [7] and in the data set on U-937 [8] were 30 µM and 140 µM, respectively.
In the case of `CN(C)c1nc(Br)nc2c1ncn2[C@@H]1C[C@@H](O)[C@H](CO)O1`, the IC50 is greater than 300 µM in the data set on MOLT-4 [1]; 290 µM in the data set with NALL-1 [2]; greater than 300 µM with B-95-8 cell line [3]; greater than 300 µM in the data set on K562 [4]; greater than 300 µM in the data set with Raji [5]; greater than 300 µM with HL-60 [6]. Moreover, the IC50 in the data set with PHA-Ly [7] amounted to 88 µM; with U-937 [8], 164 µM.
Consider `CN(C)c1nc(N)c2ncn([C@@H]3C[C@@H](O)[C@H](CO)O3)c2n1`, for which the IC50 in the data set with MOLT-4 [1] was greater than 300 µM; in the data set with NALL-1 [2], greater than 300 µM; in the data set with B-95-8 cell line [3], 182 µM; in the data set with K562 [4], greater than 300 µM; in the data set with Raji [5], 125 µM; in the data set with HL-60 [6], greater than 300 µM. In addition, the IC50 in the data set with PHA-Ly [7] and in the data set with U-937 [8] was greater than 300 µM in each case.
For `CN(C)c1nc(N(C)C)c2ncn([C@@H]3C[C@@H](O)[C@H](CO)O3)c2n1`, the ID50 result in the data set with K562 [9], in the data set with B-95-8 cell line [10], with U-937 [11], in the data set on NALL-1 [12], in the data set with HL-60 [13] and in the data set with Raji [14] was “inactive” in each case. The ID50 entry in the data set on MOLT-4 [15] and in the data set on PHA-Ly [16] was “inactive” throughout.
Take `Nc1nc(Br)nc2c1ncn2[C@@H]1C[C@@H](O)[C@H](CO)O1`: the CC50 with U-937 [17] worked out at 0.8 µM; in the data set on MOLT-4 [18], 3.2 µM; in the data set on NALL-1 [19] it was 12 µM; in the data set on Raji [20], 0.7 µM. The IC50 in the data set on B-95-8 cell line [3] was found to be 6 µM; with K562 [4], 83 µM; in the data set on HL-60 [6] it was 41 µM; in the data set on PHA-Ly [7] it was 1.6 µM.
